# Measured values pooled from the literature.
# Each line is one published result; the experiments were not run side by side.
# Target: Cytochrome P450 2D6 (CYP2D6, Homo sapiens, UniProt P10635)
SMILES,assay,system,conditions,measurement,result
CC(=O)c1cccc(OCc2cc(C(=O)N(C)[C@@H](C)c3ccccn3)no2)c1,"enzyme activity, inhibitor","human, liver microsomes",,IC50,> 30 µM
Nc1ccc(S(=O)(=O)Nc2ccnn2-c2ccccc2)cc1,"enzyme activity, inhibitor","human, liver microsomes",10 µM,inhibition,-23%
Cc1ccc(C(=O)N2CCOC[C@H]2Cc2cccc(-n3nccn3)c2)c(-n2nccn2)c1,"enzyme activity, inhibitor","human, liver microsomes",100 µM,inhibition,33%
CCN(Cc1cnc2nc(N)nc(N)c2n1)c1ccc(C(=O)N2CCC(C(=O)OC)CC2)cc1,"enzyme activity, inhibitor, luciferase",,10 µM,inhibition,-20%
Cc1nc2c([nH]1)c(=O)n(C)c(=O)n2Cc1ccco1,"enzyme activity, inhibitor","human, liver microsomes",40 µM,inhibition,-35%
CCc1cc(/C(C)=N/OCc2ccc(C3CCCCC3)c(C(F)(F)F)c2)ccc1CN1CC(C(=O)O)C1,"enzyme activity, inhibitor","human, liver microsomes","200 µM, 20 min",inhibition,17.4%
NC(=O)C1CCN(C(=O)Cc2ccc(N(CCCO)Cc3cnc4nc(N)nc(N)c4n3)cc2)CC1,"enzyme activity, inhibitor, luciferase",,10 µM,inhibition,-15.4%
C[C@H]1C[C@@H](N2C(=N)N[C@](C)(c3cccc(NC(=O)c4cccc(C#N)c4)c3Cl)CC2=O)CCO1,"enzyme activity, inhibitor","human, liver microsomes","20 µM, 15 min",inhibition,45%
NC(=O)C1CCCN1C(=O)Cc1ccc(N(CCCO)Cc2cnc3nc(N)nc(N)c3n2)cc1 (centres unmarked),"enzyme activity, inhibitor, luciferase",,10 µM,inhibition,-13.9%
C=C[C@H]1C[N@@]2CC[C@H]1C[C@@H]2[C@@H](O)c1ccnc2ccc(OC)cc12,"enzyme activity, inhibitor","human, liver microsomes",1 µM,inhibition,80.8%
CN(Cc1cnc2nc(N)nc(N)c2n1)c1ccc(C(=O)N2CCCCC2)cc1,"enzyme activity, inhibitor, luciferase",,10 µM,inhibition,-23.3%
COCCc1ccc(OCC(O)CNC(C)C)cc1 (centres unmarked),,"human, plasma","oral, 100 mg, single dose, healthy volunteers",AUC(0-inf),770 ng·h/mL
C=CC(=O)Nc1cc(Nc2nccc(Nc3cc(Cl)c(F)cc3C(C)(C)O)n2)c(OC)cc1N1CC[C@@H](N(C)C)C1,"enzyme activity, inhibitor","human, liver microsomes",10 µM,inhibition,< 20%
Cc1cccc(F)c1N1CCC(N2Cc3cn(CC(C)(F)F)nc3N(Cc3ccccc3C(F)(F)F)C2=O)CC1,"enzyme activity, inhibitor","human, liver microsomes",,IC50,> 10 µM
Nc1nc(N)c2nc(CNc3cccc4ccccc34)cnc2n1,"enzyme activity, inhibitor, luciferase",,10 µM,inhibition,102%
O=C(N[C@H](Cc1c[nH]c2ccccc12)C(=O)Nc1ccncc1)c1ccc(-c2cc(F)ccc2F)cc1F,"enzyme activity, inhibitor","human, liver microsomes",1 µM,inhibition,47%
CC1(CO)C(O[C@@H]2O[C@H](C(=O)O)[C@@H](O)[C@H](O)[C@H]2O)CC[C@@]2(C)C1CC[C@]1(C)C2CC=C2[C@H]3CC(C)(C)[C@H](O)[C@@H](O)[C@]3(CO)[C@H](O)C[C@]21C (some centres unmarked),"enzyme activity, inhibitor, mass spectrometry","human, liver microsomes",,IC50,> 90 µg/mL
